Test [1] has as its target Insulin receptor (Homo sapiens) (UniProt P06213). As to the kind of experiment: Activation of human insulin receptor overexpressed in mouse 3T3-HIR cells assessed as increase in phosphotyrosine at >=18 uM in absence of insulin. The class given is cell-based.
For test [2], the system named is Rattus norvegicus. Kind of test: Reduction in blood glucose level in streptozotocin-induced hypoinsulinemic CD rat at 1000 mg/kg, po after 30 mins after glucose loading by oral glucose tolerance test. It is filed as functional. Details: scale not given: the % may be the effect or the level left. The method in brief:
(§1)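 Male CD IGS rats (250-300 g) received streptozotocin 60 mg/kg ip and were enrolled if fed glucose was ≥250 mg/dL. On day 4 post-STZ they were fasted overnight and randomized on baseline glucose (n = 12/group). They got compound or PBS, then a 50% dextrose load by gavage (4 mL/kg). Tail blood glucose was read by glucometer, and groups were compared by unpaired t test.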

Test [3] concerns 3T3-L1. Kind of test: Increase in insulin-stimulated glucose transport in mouse 3T3-L1 cells at >=30 uM in presence of insulin. It is filed as functional, cell-based.
Test [4] concerns Rattus norvegicus. As to the kind of experiment: Reduction in blood glucose level in streptozotocin-induced hypoinsulinemic CD rat at 50 mg/kg, ip after 30 mins after glucose loading by oral glucose tolerance test. The class given is functional. Details: scale not given: the % may be the effect or the level left. The method in brief:
as §1

Test [5] has as its system 3T3-L1. As to the kind of experiment: Increase in glucose transport in mouse 3T3-L1 cells at 30 uM in absence of insulin. The class given is functional. The method in brief: (§2)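 Differentiated 3T3-L1 adipocytes (induced 72 h with dexamethasone, IBMX and insulin, then 48 h with insulin, then 4 days in normal medium) were serum-starved 16 h in 0.1% BSA. Compound was added without insulin for 30 min at 37 °C. Uptake of 0.5 µCi/mL 2-deoxy-D-[14C]glucose over 30 min was read by scintillation counting of lysates after a cold PBS rinse.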

For test [6], the system named is 3T3-L1. As to the kind of experiment: Increase in glucose transport in mouse 3T3-L1 cells at 50 uM in absence of insulin. The class given is functional. The method in brief:
as §2

A further test deals with Insulin receptor (Mus musculus, UniProt P15208). Kind of test: Activation of insulin receptor tyrosine kinase in mouse 3T3-L1 cells assessed as increase in 2-deoxy-D-[14C]glucose transport in presence of insulin. The class given is cell-based. The method in brief:
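Differentiated, 16 h serum-starved 3T3-L1 adipocytes were exposed to compound plus 5.6 nM insulin (submaximal) for 30 min at 37 °C. They were then pulsed 30 min with 0.5 µCi/mL 2-deoxy-D-[14C]glucose and lysate counts were read. Four concentrations were tested in triplicate. EC50 came from nonlinear regression of untransformed data, given as mean ± SEM when n ≥ 3.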

Test [7] has as its system 3T3-L1. Kind of test: Increase in GLUT4 content in mouse 3T3-L1 cell plasma membrane at 56 uM in presence of insulin. The class given is functional.
Test [8] deals with Insulin receptor (Homo sapiens) (UniProt P06213). As to the kind of experiment: Activation of human insulin receptor overexpressed in mouse 3T3-HIR cells assessed as increase in phosphotyrosine at 3 uM in presence of insulin. It is filed as cell-based.
Chain of Insulin receptor (Homo sapiens) (P06213 28-758 limits assumed): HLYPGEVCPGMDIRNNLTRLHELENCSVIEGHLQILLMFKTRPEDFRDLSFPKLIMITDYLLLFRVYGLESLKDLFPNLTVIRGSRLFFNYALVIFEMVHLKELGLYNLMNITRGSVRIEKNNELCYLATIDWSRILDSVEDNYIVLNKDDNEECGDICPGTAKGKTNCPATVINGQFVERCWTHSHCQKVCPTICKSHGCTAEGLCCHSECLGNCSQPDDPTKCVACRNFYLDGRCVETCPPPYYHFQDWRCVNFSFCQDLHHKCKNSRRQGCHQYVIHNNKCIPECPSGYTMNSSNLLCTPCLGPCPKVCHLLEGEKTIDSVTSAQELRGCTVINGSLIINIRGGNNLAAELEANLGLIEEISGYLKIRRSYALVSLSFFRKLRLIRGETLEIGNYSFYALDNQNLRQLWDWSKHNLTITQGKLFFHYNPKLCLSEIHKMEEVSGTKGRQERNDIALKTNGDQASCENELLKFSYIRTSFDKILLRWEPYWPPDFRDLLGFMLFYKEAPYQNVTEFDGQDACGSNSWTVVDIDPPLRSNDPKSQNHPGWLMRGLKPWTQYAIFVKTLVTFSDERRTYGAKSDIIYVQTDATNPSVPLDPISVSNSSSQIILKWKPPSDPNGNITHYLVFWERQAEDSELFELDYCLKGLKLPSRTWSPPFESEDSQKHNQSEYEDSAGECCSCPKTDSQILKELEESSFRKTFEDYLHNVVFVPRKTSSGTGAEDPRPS
Chain of Insulin receptor (Homo sapiens) (P06213 763-1382 limits assumed): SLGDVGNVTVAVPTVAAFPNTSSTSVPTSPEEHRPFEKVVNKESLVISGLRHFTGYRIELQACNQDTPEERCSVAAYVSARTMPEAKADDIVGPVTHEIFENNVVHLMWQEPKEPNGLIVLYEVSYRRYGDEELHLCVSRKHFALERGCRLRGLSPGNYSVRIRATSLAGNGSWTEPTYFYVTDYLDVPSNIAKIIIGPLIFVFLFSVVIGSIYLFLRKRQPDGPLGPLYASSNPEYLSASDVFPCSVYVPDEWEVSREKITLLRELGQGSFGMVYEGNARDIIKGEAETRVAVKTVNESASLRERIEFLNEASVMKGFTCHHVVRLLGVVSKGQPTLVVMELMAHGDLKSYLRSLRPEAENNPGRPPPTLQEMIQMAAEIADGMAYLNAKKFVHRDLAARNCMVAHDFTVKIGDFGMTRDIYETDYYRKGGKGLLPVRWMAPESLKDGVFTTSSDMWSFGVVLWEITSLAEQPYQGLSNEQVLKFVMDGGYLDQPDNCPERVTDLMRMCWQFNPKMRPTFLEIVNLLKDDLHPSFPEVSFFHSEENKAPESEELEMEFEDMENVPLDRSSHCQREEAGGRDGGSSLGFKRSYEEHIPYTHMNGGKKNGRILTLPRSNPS

Activity calls are given as the source filed them. The calls are words filed in the database; no cut-off is given here.

Chain of Insulin receptor (P15208 28-748 limits assumed): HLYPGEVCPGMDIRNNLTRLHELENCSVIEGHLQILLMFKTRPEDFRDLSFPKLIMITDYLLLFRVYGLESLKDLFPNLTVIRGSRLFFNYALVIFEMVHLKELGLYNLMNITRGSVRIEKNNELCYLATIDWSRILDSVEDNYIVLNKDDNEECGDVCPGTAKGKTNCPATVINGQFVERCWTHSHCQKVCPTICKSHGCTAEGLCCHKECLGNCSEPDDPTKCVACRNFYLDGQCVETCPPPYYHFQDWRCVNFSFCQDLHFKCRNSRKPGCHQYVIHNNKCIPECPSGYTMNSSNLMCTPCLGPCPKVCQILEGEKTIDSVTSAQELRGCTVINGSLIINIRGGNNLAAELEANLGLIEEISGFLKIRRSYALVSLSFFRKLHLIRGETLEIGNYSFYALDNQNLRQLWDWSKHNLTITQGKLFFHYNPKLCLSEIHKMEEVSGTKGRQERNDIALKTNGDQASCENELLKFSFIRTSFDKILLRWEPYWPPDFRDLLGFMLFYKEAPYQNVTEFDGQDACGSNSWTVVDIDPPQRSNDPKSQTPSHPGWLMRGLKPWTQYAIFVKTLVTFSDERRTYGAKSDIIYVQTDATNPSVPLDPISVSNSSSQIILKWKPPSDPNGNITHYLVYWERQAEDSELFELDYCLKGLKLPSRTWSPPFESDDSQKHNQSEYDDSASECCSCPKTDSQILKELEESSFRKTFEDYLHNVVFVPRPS
Chain of Insulin receptor (P15208 753-1372 limits assumed): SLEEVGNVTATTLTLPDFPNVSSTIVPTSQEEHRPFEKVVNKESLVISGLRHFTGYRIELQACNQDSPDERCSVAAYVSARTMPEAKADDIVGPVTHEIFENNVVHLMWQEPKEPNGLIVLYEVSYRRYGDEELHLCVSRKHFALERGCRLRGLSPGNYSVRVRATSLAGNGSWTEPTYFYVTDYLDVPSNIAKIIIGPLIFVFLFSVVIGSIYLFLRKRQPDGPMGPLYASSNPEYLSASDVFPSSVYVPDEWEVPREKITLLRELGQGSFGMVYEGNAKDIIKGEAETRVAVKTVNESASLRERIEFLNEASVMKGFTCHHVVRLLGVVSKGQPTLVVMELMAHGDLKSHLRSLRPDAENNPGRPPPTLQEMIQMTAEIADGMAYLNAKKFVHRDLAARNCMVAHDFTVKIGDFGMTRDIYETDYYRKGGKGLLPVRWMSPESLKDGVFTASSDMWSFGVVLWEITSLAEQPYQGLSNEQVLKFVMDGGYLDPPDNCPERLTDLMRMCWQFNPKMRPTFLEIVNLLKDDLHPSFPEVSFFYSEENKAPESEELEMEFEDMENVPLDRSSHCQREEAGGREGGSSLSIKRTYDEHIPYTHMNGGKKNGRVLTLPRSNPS

Usually EC50 stands for the concentration at which the effect is half-maximal. Regarding `O=C(Nc1ccc2c(O)cc(S(=O)(=O)Nc3ccc(Cl)c(S(=O)(=O)[O-])c3)cc2c1)Nc1ccc2c(O)cc(S(=O)(=O)Nc3ccc(Cl)c(S(=O)(=O)[O-])c3)cc2c1.[Na+].[Na+]`, the result (in test [1]; with 3T3-L1 [3]) was Active. Besides, the Activity with Rattus norvegicus [2] worked out at 32%; with Rattus norvegicus [4] it was 25%; in the test on 3T3-L1 [5], 340%; in the test with 3T3-L1 [6], 875%; in the test on 3T3-L1 [7], 85%; in [8], 75%. Moreover, the concentration for a half-maximal effect (EC50) at Insulin receptor is 5 µM.

For the origin of these results see ChEMBL document CHEMBL1140118, “Design, synthesis, and structure-activity relationships of novel insulin receptor tyrosine kinase activators” (J Med Chem, 2008).
